Assay outcomes: PubChem, Sanford-Burnham Center for Chemical Genomics
Scp-1 inhibitor = Scp-1 phosphatase inhibitors, primary screen, biochemical, colorimetric, uHTS. Recombinant Scp1, phosphopeptide, malachite green phosphate absorbance. inhibition, % at 20 µM. hit rate 0.88% among 340,000. AID 493091, 2011;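 active = inhibition above about 50% at 20 µM, limit read from the data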
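assay system = SCP-1 phosphatase catalytic domain, residues 76-261 | buffer or medium = 50 mM Tris acetate pH 5.5, 0.005% Tween-20, 10 mM MgCl2 | incubation = enzyme reaction 45 min at room temperature, colour 5 min, stabilisation 30 min | signal = Phosphate-binding colour reagent, absorbance read at 630 nm | measure = % inhibition at 20 µM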
HKDC1 inhibitor = HKDC1 hexokinase inhibitors, primary screen, biochemical, fluorescence, uHTS | hit rate 0.16% among 340,000 | inhibition, % at 20 µM | Q2TB90 | recombinant HKDC1, G6PDH/diaphorase resazurin coupled fluorescence;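 active = inhibition above about 35% when tested at 20 µM, limit read from the data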
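Incubation: 90 min at room temperature in dark / Material: recombinant HKDC1 (HK5) hexokinase enzyme, produced in-house / Quantity: enzyme 5 µg/mL final / Compound: one dose of 20 µM, 1% DMSO / Reagent: glucose and ATP substrates / Buffer or medium: Tris pH 8.0 buffer with MgCl2, Tween-20, BSA, BME / Technique: resorufin fluorescence at 613 nm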
SUMO1 PPI mod = modulators of SUMO1 protein-protein interactions, primary screen, biochemical, uHTS | Small ubiquitin-related modifier 1 (Homo sapiens), P63165 | SUMO1 binding to a labelled peptide, TR-FRET, 1 h | inhibition, % at 20 µM | hit rate 0.33% among 360,000 | AID 602429, 2012; in the data active = inhibition above about 37%
Target sequence (P63165 whole entry, looked up): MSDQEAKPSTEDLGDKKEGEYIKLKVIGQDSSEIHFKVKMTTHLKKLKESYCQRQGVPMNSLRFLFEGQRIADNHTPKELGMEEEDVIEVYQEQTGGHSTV
LMPTP inh = LMPTP phosphatase inhibitors, primary screen, biochemical, fluorescence intensity, uHTS; inhibition, % at 20 µM; AID 651560, 2012; hit rate 0.22% among 360,000; recombinant LMPTP-A, OMFP fluorogenic substrate; Low molecular weight phosphotyrosine protein phosphatase (Homo sapiens), P24666;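 active = compounds that cut the enzyme signal by at least half of the control window in the single-dose screen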
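Test system: LMPTP-A phosphatase enzyme. Amount: LMPTP-A at 0.625 nM final in the reaction. Reagent: OMFP substrate, 400 µM final. Times: 50 min at room temperature. Signal: endpoint fluorescence intensity from OMFP dephosphorylation. Read-out basis: % inhibition. Benchmarks: no-enzyme and uninhibited controls.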
DNMT1 inh = human DNMT1 methyltransferase inhibitors, primary screen, biochemical, molecular beacon, fluorescence, HinP1I cleavage, uHTS; DNA (cytosine-5)-methyltransferase 1 (Homo sapiens), P26358; AID 588458, 2011; hit rate 0.83% among 360,000; inhibition (reported as % activation of signal), % at 10 µM; in the data active = inhibition above about 50%
STEP block = STEP phosphatase inhibitors, primary screen, biochemical, fluorescence intensity, uHTS; AID 588621, 2011; inhibition, % at 20 µM; hit rate 0.25% among 360,000; recombinant STEP, OMFP fluorogenic substrate;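 active = inhibition at 20 µM, scaled per plate between control wells, above about 37%, limit read from the data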
Target sequence (P54829 whole entry, looked up): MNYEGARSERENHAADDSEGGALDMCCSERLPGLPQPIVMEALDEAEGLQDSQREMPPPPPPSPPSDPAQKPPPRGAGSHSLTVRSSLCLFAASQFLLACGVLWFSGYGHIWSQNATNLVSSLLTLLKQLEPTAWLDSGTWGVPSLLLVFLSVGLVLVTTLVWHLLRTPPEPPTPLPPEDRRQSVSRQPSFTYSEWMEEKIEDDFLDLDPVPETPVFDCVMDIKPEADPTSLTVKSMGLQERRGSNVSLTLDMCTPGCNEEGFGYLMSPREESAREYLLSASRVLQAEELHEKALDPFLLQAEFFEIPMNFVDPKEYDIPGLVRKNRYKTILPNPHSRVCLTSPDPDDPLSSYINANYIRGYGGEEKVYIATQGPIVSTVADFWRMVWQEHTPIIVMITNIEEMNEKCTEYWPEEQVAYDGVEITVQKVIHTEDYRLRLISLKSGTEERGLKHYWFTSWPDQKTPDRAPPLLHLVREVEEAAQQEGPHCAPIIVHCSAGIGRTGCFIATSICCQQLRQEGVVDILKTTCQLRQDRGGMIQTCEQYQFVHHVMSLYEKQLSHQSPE
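medium = Bis-Tris buffer pH 6.0, 2.5 mM DTT, 0.005% Tween 20 | test system = STEP (striatal-enriched tyrosine phosphatase) enzyme, cell-free | measure = normalized % inhibition | compound dosing = 20 µM, 1% DMSO | also added = 25 µM OMFP | schedule = reaction 20 min, ambient temperature | measured by = fluorescence read at 480 nm ex / 540 nm em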
Hits are given with their value; 0 = inactive; - = not tested or not shown; + = active, no number. Sampled rows, rich in hits. Any-hit rate of the full collection: about 1.8%.

SMILES	Scp-1 inhibitor	HKDC1 inhibitor	SUMO1 PPI mod	LMPTP inh	DNMT1 inh	STEP block
C[C@H](C(=O)NCc1ccccc1)C(=O)c1ccccc1	0	0	0	0	0	0
CS(=O)(=O)c1ccc2c(c1)sc1nc(=O)c(/C=C3/C=CC(=O)C(O)=C3)c(N)n12	70.7	0	0	0	0	0
Cc1ccc(-n2nnnc2SCC(=O)Nc2ccc3c(c2)COC3=O)cc1C	0	0	40.2	0	0	0
C/C(=N\NC(=O)C12CCC(C)(C(=O)O1)C2(C)C)c1ccccc1O (stereo not drawn)	0	0	0	0	0	0
COc1cc(OC)cc(-c2c(C#Cc3ccsc3)c3cc(-c4ccc5c(c4)OCCO5)ccc3n2C)c1	0	0	0	0	0	0
Nc1nc(SCC(=O)c2cc3ccccc3o2)n[nH]1	0	0	40	0	0	0
COc1ccc(/C=N/Nc2cc(C)nc3ccc(OC)cc23)c(OC)c1	0	0	87.4	0	51.2	0
COc1ccc(Br)cc1C1CC(=O)N2CN(Cc3ccccc3)CSC2=C1C#N (stereo not drawn)	0	0	0	0	0	46
O=C(Cc1ccc(NC(=O)C2CCCN(C(=O)C3CCCCC3)C2)cc1)Nc1ccc(C(=O)N2CCOCC2)cc1 (stereo not drawn)	0	0	0	0	0	0
Cc1ccc(-n2c(N)c(C(=O)N3CCOCC3)sc2=S)cc1	0	0	0	0	0	0
O=C1NC(=O)/C(=C/c2ccc(-c3cccc([N+](=O)[O-])c3)o2)S1	0	0	55	0	0	0
CCOc1cc(/C=N/N=C2/NC(=O)C(CC(=O)O)S2)ccc1OS(=O)(=O)c1ccc(C)cc1 (stereo not drawn)	0	0	0	0	0	0
O=S(=O)(Nc1ccc(F)cc1)c1ccc(NS(=O)(=O)c2cccs2)cc1	0	0	0	0	0	0
O=C(NCc1ccco1)c1ccc2sc([C@@H]3O[C@H](CO)[C@H](O)[C@H](O)[C@H]3O)nc2c1	-	-	0	0	0	0
COC(=O)c1ccc2c(c1)C(C)(C)C(/C=C/c1ccc(O)cc1)=[N+]2C	99	0	0	0	0	0
CS(=O)(=O)c1ccc(C(=O)OCC(=O)NCc2cccs2)cc1[N+](=O)[O-]	0	0	0	0	71	0
CCOc1cccc(CNc2ccc(O)cc2)c1OCc1ccc(Cl)cc1	0	0	0	0	0	0
Cn1c(=O)c(NCCc2ccccc2)c2c3c(cccc31)C(=O)c1ccccc1-2	0	0	0	0	76	0
CCn1cc(C(=O)O)c(=O)c2cnc(N3CCN(C(=S)Nc4ccc(F)cc4)CC3)nc21	0	0	-	-	-	-
O=C(Nc1cccc(C(F)(F)F)c1)c1ccc2nc(-c3ccco3)c(-c3ccco3)nc2c1	84	0	0	0	85	0
O=S(=O)(c1ccc(F)c(Cl)c1)N1CCN(C/C=C/c2ccccc2)CC1	0	0	41.3	0	0	0
COc1ccc(Cl)cc1Nc1nc(-c2sc(NC(=O)CC(C)C)nc2C)cs1	0	0	55	0	0	0
CC(C)NC(=O)CSc1ccccc1C(=O)NNC(=O)Cn1ccc(C(F)(F)F)n1	0	0	0	0	0	0
CCCn1nnnc1NCc1ccc(N2CCCC2)cc1	0	0	0	0	0	0
O=C(CSc1ccccc1)NCCSCc1ccccc1	0	0	0	0	0	0
SMILES	Scp-1 inhibitor	HKDC1 inhibitor	SUMO1 PPI mod	LMPTP inh	DNMT1 inh	STEP block
O=C1NC[C@@H](CCCCN2CCN(Cc3ccccc3)C(=O)C2=O)N(Cc2ccccc2)C1=O	-	-	0	0	-	-
c1ccc(CN2CCC(Nc3nc(-c4ccccc4)nc4ccccc34)CC2)cc1	0	0	0	80	0	0
CCOC(=O)C1CCN(S(=O)(=O)c2ccc3c(c2)CC(=O)N3C)CC1	69	0	0	0	0	0
O=[N+]([O-])c1ccccc1S(=O)(=O)N1CCN(C2CCN(Cc3ccccc3)CC2)CC1	0	0	0	0	0	0
O=C(Nc1ccc2oc(=O)ccc2c1)c1ccc(-c2cccc([N+](=O)[O-])c2)o1	0	0	75.3	54.0	0	0
NC(=S)N=Nc1ccc(NN=C(N)N)cc1	0	0	0	0	0	84
CCCCCCCC(=O)N1CCN(c2cc3c(cc2F)c(=O)c(C(=O)O)cn3CC)CC1	0	0	0	0	0	0
CCOC(=O)c1cn(Cc2ccccc2)c(C(=O)OC(C)(C)C)c1O	0	0	0	0	0	0
CN1CCN(C(=O)c2sc(=S)n(-c3ccccc3)c2N)CC1	0	0	0	0	0	96.4
COc1cccc(C(=O)N/N=C(\C)c2ccc(NC(=O)Cc3ccccc3)cc2)c1OC	0	0	0	0	0	0
CCn1c(CSc2nc3ccccc3s2)nnc1SCC(=O)c1ccc(O)c(O)c1	59	0	0	0	0	0
O=C(O)CP(=O)(c1ccccc1)c1ccccc1	0	0	46.5	0	0	0
O=C1C(c2ccnc3ccccc23)=C(O)c2ccccc21	0	0	0	0	52	0
O=C(O)CN1C(=O)/C(=C\c2cn(-c3ccccc3)nc2-c2ccccc2)SC1=S	0	0	0	0	0	0
Cc1ccc(NC(=O)CCNS(=O)(=O)c2ccc3c(c2)CCC(=O)N3)c(Br)c1	0	0	0	0	0	0
O=C(Nc1nc(OCCN2CCCC2=O)cnc1/C=C\c1ccccc1)c1cc2ccccc2s1	-	-	0	0	0	0
CCNC1=C(Cl)C(=O)c2ccccc2C1=O	0	0	0	0	0	0
O=C1/C(=C/c2ccc(O)c([N+](=O)[O-])c2)SC(=S)N1Cc1ccccc1	0	0	0	0	0	0
Cc1cccc(NC2=C/C(=N/S(=O)(=O)c3cccs3)c3ccccc3C2=O)c1	0	53.1	0	0	0	0
S=c1[nH]nc(-c2cc(-c3ccccc3)n[nH]2)n1/N=C/c1cccc(Cl)c1	0	0	88	0	0	0
COC(CNC(=O)c1ccc(CS(=O)(=O)c2c(Cl)cccc2Cl)o1)OC	0	0	0	0	0	0
CC(=O)N(CCC(c1ccco1)C(C)C)Cc1ccc(OC(C)C)cc1 (stereo not drawn)	0	0	0	0	0	0
CC(=O)c1cccc(NC(=O)c2cccc3c(-c4cccc(C(N)=O)c4)coc23)c1	-	-	49	0	0	0
CC1NC(=O)c2cccnc2-n2c1nc1cc(F)ccc1c2=O (stereo not drawn)	-	-	0	0	0	0
O=C(O)CCCNc1cc(N2CCN(C(=O)c3ccco3)CC2)c2noc3c2c1C(=O)c1ccccc1-3	78.2	0	53.8	0	0	45.1
